The values that follow come from ChEMBL document CHEMBL4428067, “Drug Discovery against Psoriasis: Identification of a New Potent FMS-like Tyrosine Kinase 3 (FLT3) Inhibitor, 1-(4-((1H-Pyrazolo[3,4-d]pyrimidin-4-yl)oxy)-3-fluorophenyl)-3-(5-(tert-butyl)isoxazol-3-yl)urea, That Showed Potent Activity in a Psoriatic Animal Model” (J Med Chem, 2016).

For experiment [1], the species on record is Mus musculus. The experiment is described as follows: Antipsoriatic activity in K14-VEGF transgenic mouse model of psoriasis assessed as recurrence of psoriatic symptoms at 0.05% applied tropically over lesion for continuous 21 days measured after 15 days of last dosage by macroscopic analysis relative to vehicle control. Format: functional, organism-based. Summed up:
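Homozygous K14-VEGF mice, 3–4 months old, with moderate to serious psoriasis. Lesions smeared with cream with or without 0.05% compound for 3 weeks, then observed untreated for another 15 days. Head and neck photographed on days 0, 21 and 36 for macroscopic assessment.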

The species named for experiment [2] is Mus musculus. The experiment is described as follows: Antipsoriatic activity in K14-VEGF transgenic mouse model of psoriasis assessed as reduction in Baker scores at 0.05% applied tropically over lesion for continuous 29 days by H and E staining method relative to vehicle control. Format: functional, organism-based. In a few lines: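 Homozygous K14-VEGF mice, 3–4 months old, with moderate to serious psoriasis; n=3 per group. Cream with 0.05% compound or vehicle cream smeared on lesions. Head and neck tissue sections taken after 29 days of treatment and HE-stained. Baker pathological score from 5 random fields, given as mean and SD. Epidermal thickness from 8 random fields, given as mean ± SEM.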

For experiment [3], the target named is T1, Receptor-type tyrosine-protein kinase FLT3 (Mus musculus) (UniProt Q00342).
T1 sequence (whole entry): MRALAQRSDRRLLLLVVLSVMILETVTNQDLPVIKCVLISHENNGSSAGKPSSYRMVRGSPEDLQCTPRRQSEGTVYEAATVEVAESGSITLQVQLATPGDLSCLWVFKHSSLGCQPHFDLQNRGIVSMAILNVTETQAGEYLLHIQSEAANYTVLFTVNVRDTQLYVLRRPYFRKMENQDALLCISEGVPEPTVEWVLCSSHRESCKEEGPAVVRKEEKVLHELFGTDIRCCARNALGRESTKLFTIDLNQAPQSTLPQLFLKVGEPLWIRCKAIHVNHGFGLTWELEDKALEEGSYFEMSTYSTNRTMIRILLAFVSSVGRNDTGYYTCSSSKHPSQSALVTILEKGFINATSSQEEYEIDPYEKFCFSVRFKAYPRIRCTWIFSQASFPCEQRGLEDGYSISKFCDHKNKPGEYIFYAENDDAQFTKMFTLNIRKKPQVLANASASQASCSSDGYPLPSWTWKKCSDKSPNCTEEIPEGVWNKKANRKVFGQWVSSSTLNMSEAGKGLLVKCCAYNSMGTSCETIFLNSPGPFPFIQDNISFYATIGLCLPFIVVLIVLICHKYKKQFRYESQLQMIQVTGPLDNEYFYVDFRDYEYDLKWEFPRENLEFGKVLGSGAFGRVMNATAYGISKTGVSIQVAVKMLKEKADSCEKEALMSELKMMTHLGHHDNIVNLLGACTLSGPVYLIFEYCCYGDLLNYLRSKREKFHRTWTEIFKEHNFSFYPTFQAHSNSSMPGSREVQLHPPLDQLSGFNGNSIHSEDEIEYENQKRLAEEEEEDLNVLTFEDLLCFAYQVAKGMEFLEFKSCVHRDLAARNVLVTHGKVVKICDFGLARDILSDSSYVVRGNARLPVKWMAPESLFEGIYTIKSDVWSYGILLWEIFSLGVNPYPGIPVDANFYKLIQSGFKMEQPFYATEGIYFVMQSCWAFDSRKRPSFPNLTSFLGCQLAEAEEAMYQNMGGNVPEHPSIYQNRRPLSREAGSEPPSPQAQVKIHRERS
The experiment is described as follows: Inhibition of FLT3 in Balb/c mouse BMDCs assessed as suppression of FLT3L-induced pDC formation measured as upper left quadrant cells level treated on day 9 post 9 days of FLT3L-stimulation measured after 24 hrs by CD11c PerCP and CD45R/B220 FITC staining based flow cytometric analysis (reference value: 45.8%). More on the design: scale not given: the % may be the effect or the level left. In a few lines: (§1)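 BALB/c bone marrow cells were cultured at 1×10^6/ml with FLT3L in supplemented RPMI-1640 for 9 days. Compound in DMSO or 0.1% DMSO was added on day 9 for 24 h. Cells were stained for 30 min with CD11c PerCP plus B220 FITC (pDC: CD11c+ B220+) or MHC II FITC (mDC: CD11c+ MHC II+), then analysed by flow cytometry. Three independent experiments.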
For orientation: A flow cytometer gives signals particle by particle.

Experiment [4] is filed under the species Mus musculus. The experiment is described as follows: Antipsoriatic activity in K14-VEGF transgenic mouse model of psoriasis assessed as decrease in Th17 cell formation in lymph node at 0.05% applied tropically over lesion for 29 days by flow cytometric analysis relative to vehicle-treated control. The class given is functional, organism-based. In a few lines:
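K14-VEGF mice were treated topically for 29 days with 0.05% cream or vehicle. Lymph node cells were surface-stained with anti-CD4 PE, then fixed and permeabilised. They were stained with FITC anti-IL-17 and analysed by flow cytometry, three mice, mean ± SD.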

Experiment [5] has as its target T1, Receptor-type tyrosine-protein kinase FLT3 (Mus musculus). Briefly: Inhibition of FLT3 in mouse BMDCs assessed as suppression of STAT3 phosphorylation at 10 and 100 nM treated on day 9 post 9 days of FLT3L-stimulation measured after 1 hr by Western blot analysis. Summed up: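 Bone marrow cells were cultured 9 days with FLT3L in supplemented RPMI-1640, then exposed to compound or 0.1% DMSO for 1 h on day 9. Whole cells were lysed and immunoblotted with rabbit antibodies to STAT3, STAT5, pSTAT3 and pSTAT5. Three independent experiments.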
(In general: Immunoblotting shows a protein as a band on a membrane.)

The species named for experiment [6] is Mus musculus. Briefly: Antipsoriatic activity in K14-VEGF transgenic mouse model of psoriasis assessed as decrease in CD31 expression in psoriatic lesion at 0.05% applied tropically over lesion for continuous 29 days by immunohistochemical analysis relative to vehicle control. Also noted: scale not given: the % may be the effect or the level left. Format: functional. Summed up: (§2)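 K14-VEGF mice were treated topically with 0.05% cream or vehicle for 29 days, n=3 per group. Ear skin was paraffin-embedded, cut into 4-µm sections and immunostained. Staining was quantified in 5 random fields, reported as mean ± SD.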

The species named for experiment [7] is Mus musculus. The experiment is described as follows: Antipsoriatic activity in K14-VEGF transgenic mouse model of psoriasis assessed as decrease in DC cells expressing FLT3 and CD11c in psoriatic lesion at 0.05% applied tropically over lesion for continuous 29 days by flow cytometric analysis relative to control. Format: functional.
Experiment [8] is filed under the species Mus musculus. The experiment is described as follows: Downregulation of IFN-gamma expression in K14-VEGF transgenic mouse model of psoriasis at 0.05% applied tropically over lesion for 29 days by ELISA. The class given is functional, organism-based. Summed up:
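K14-VEGF mice were treated for 29 days with 0.05% cream or vehicle, n=3 each. At termination, blood was held at 4 °C for 12 h and then centrifuged. Plasma IFN-γ and IL-17 were measured by ELISA, mean ± SD.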
A general note: An ELISA detects its analyte on a solid surface through an enzyme-linked reagent.

The species named for experiment [9] is Mus musculus. Briefly: Antipsoriatic activity in K14-VEGF transgenic mouse model of psoriasis assessed as decrease in CD8 expression in psoriatic lesion at 0.05% applied tropically over lesion for continuous 29 days by immunohistochemical analysis relative to vehicle control. The class given is functional. Also noted: scale not given: the % may be the effect or the level left. In a few lines:
as §2

Experiment [10] concerns the target T1, Receptor-type tyrosine-protein kinase FLT3 (Mus musculus). Briefly: Inhibition of FLT3 in Balb/c mouse BMDCs assessed as suppression of FLT3L-induced mDC formation measured as lower right quadrant cells level treated on day 9 post 9 days of FLT3L-stimulation measured after 24 hrs by CD11c PerCP and I-A/I-E (MHC class II) FITC staining based flow cytometric analysis (reference value: 3.49%). More on the design: scale not given: the % may be the effect or the level left. In a few lines: as §1

Active and inactive are the calls of the source. The calls are words filed in the database; no cut-off is given here.

For `CC(C)(C)c1cc(NC(=O)Nc2ccc(Oc3ncnc4[nH]ncc34)c(F)c2)no1`, the result in experiment [1] was inactive. For the same molecule, the outcome in experiment [2], in [4] and in experiment [8] was Active. For the same molecule, the Activity in experiment [3] turned out to be 40.3%; in experiment [6], 94%; in experiment [9] it was 79%; in experiment [10], 5.15%. The inhibition entry in [5] was “Active”. Besides, the “inhibition (INH)” value in experiment [7] is reported as 69.6%.
